Experimental data: ChEMBL document CHEMBL3045815, “The cruciferous phytoalexins rapalexin A, brussalexin A and erucalexin: chemistry and metabolism in Leptosphaeria maculans” (Bioorg Med Chem, 2012)

How the values were obtained:
[1] = Half life in water; assay type: physicochemical
[2] = Half life in potato dextrose agar medium; assay type: physicochemical
[3] = tested on: Plenodomus lingam; test: Antifungal activity against Leptosphaeria maculans assessed as mycelial radial growth inhibition on potato dextrose agar at 0.10 mM relative to control; assay type: functional
Procedure, shortened: (§1)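 Mycelial radial growth on PDA. L. maculans isolates BJ-125 or UAMH-9410 were grown on V8 agar for 14 days at 23 °C under constant light. Wells with PDA containing test compound (0.50, 0.20 or 0.10 mM) or control, each with 1% CH3CN, were inoculated centrally with inverted 4 mm plugs from 7-day-old V8 plates. Growth after 5 days under constant light gave % inhibition = 100 − (amended/control growth × 100); ± SD.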

[4] = tested on: Plenodomus lingam; test: Antifungal activity against Leptosphaeria maculans assessed as mycelial radial growth inhibition on potato dextrose agar at 0.20 mM relative to control; assay type: functional; procedure, shortened: as §1
[5] = tested on: Plenodomus lingam; test: Antifungal activity against Leptosphaeria maculans assessed as mycelial radial growth inhibition on potato dextrose agar at 0.50 mM relative to control; assay type: functional; procedure, shortened: as §1
[6] = Half life in Leptosphaeria maculans; assay type: ADME, organism-based; details: plenodomus lingam
Procedure, shortened: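 Minimal medium inoculated with L. maculans BJ-125 spores was shaken at 120 rpm and 23 °C under constant light. After 2 days, compound was added in CH3CN (0.10 mM final); uninoculated medium served as control. Samples were taken immediately and at intervals up to 72–96 h, then frozen or extracted with EtOAc. Extracts were concentrated, taken up in CH3CN and analysed by HPLC.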

SMILES	half-life [1] [h]	half-life [2] [h]	inhibition at 100 µM [3] [%]	inhibition at 200 µM [4] [%]	inhibition at 500 µM [5] [%]	half-life [6] [h]
CNC(=S)SCc1c[nH]c2ccccc12	20	24	17	35	61	
CON1c2ccccc2C(O)C12CN=C(SC)S2 (mixture of isomers) [DIHYDROERUCALEXIN]			7	13	23	
CON1c2ccccc2C(=O)C12CN=C(SC)S2 (racemic) [RAC-ERUCALEXIN]			6	17	40	< 6
C=CCNC(=O)SCc1c[nH]c2ccccc12 [BRUSSALEXIN A]	48	15	7	25	43	
OCc1c[nH]c2ccccc12 [INDOLE-3-CARBINOL]	> 72		19	27	52	
COc1cccc2[nH]cc(N=C=S)c12 [RAPALEXIN A]			21	53	100	
